# Compounds with a hit are over-represented: about 2.3% of the library has one in this group of screens.
# SR-BI DiI inh: mouse SR-BI HDL lipid transfer inhibition; ldlA[mSR-BI] CHO cells, DiI-HDL uptake fluorescence, 3 h; inhibition, % at 12.5 µM; 0.96% of 320,000 active; AID 488896;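 active = mean replicate inhibition of at least 70% and a set share of replicates each scoring 70 or more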
# CAL PDZ FP-1: blocks peptide binding to the human CAL PDZ domain. Q9HD26. purified CAL PDZ, TMR-peptide fluorescence polarization, 1 h. inhibition, % at 24.9 µM. 0.92% of 300,000 active. AID 602252;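 active = mean inhibition of at least 30% with at least half of replicates also reaching 30%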
# ATG4B inhibitor: blocks human ATG4B protease cleavage of LC3 substrate; Q9Y4P1; ATG4B cleavage of LC3-PLA2, NBD-HPC fluorescence, 1 h; inhibition, % at 8.33 µM; 0.51% of 340,000 active; AID 504462; in the data active = inhibition above about 40%
# Target sequence (Q9Y4P1 whole entry, looked up): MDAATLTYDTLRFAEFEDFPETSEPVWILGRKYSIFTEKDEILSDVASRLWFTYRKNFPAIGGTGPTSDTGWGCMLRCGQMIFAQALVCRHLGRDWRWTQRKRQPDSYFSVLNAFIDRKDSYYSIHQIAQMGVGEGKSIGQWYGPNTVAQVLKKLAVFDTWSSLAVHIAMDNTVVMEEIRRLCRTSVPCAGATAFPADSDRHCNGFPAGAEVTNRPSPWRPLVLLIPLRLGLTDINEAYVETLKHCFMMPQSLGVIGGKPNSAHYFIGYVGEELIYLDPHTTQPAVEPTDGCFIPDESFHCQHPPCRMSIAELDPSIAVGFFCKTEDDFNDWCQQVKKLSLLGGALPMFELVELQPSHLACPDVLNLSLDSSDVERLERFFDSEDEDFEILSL
# SR-BI uptake up: activators of SR-BI mediated HDL lipid uptake; CHO ldlA[mSR-BI] cells, DiI-HDL uptake fluorescence, 3 h; 100 = double the neutral-control signal; activation, % at 12.5 µM; 0.096% of 320,000 active;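 active = mean replicate activation of at least 60% and every replicate at or above 60%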
#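 Test system: SR-BI-overexpressing, LDLR-lacking CHO cells. Measured by: DiI fluorescence, bottom read. Medium: Ham's F12 with 0.5% BSA, HEPES 25 mM, pH 7.4. Timing: 3 h uptake period with compound, 37 °C.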
# CAL PDZ FP-2: human CAL PDZ-peptide interaction inhibition; Q9HD26; purified CAL PDZ, TMR-peptide fluorescence polarization, 1 h; inhibition, % at 20 µM; 0.02% of 330,000 active;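 active = highest replicate inhibition of at least 40%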
#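 Read-out basis: mP drop reported as inhibition | Assay system: Tagged CAL PDZ protein CerCALP, purified | Benchmarks: Unlabelled peptide for full inhibition, DMSO wells as neutral | Schedule: 1 h incubation at room temperature before polarization reading | Buffer or medium: Sodium phosphate/NaCl buffer pH 7.4 with TCEP, IgG, Thesit | Doses: Single point, 20 µM | Measured by: Fluorescence polarization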
# Hits are given with their value; i = inactive; nt = not tested or not shown; + = active, no number.
SMILES,SR-BI DiI inh,CAL PDZ FP-1,ATG4B inhibitor,SR-BI uptake up,CAL PDZ FP-2
CCCOC(=O)c1c(NC(=O)/C=C/c2cnn(C)c2C)sc(C(=O)OCC)c1C,76,nt,i,i,i
CC(C)CCCC(C)NC(=O)c1cc(S(=O)(=O)N2CCCCC2)ccc1N1CCOCC1 (configuration not stated),i,i,i,i,i
CCOC(=O)c1sc2nc(N3CCOCC3)c3c(c2c1N)CCC3,73.6,i,i,i,nt
Cc1nc(SCC(=O)N2CCN(c3ccccc3)CC2)c2oc3ccccc3c2n1,nt,64,i,nt,i
O=C(c1ccc2nc[nH]c2c1)N1CCc2ccccc2C1,i,54,i,i,i
CCOC(=O)NC(=O)/C(N=Nc1ccc(C(F)(F)F)cc1)=C(\C)O,i,45,i,i,i
COCc1nnc(NC(=O)c2cccc(NC(=O)C(C)C)c2)s1,i,i,i,i,i
CC(=O)Nc1cccc(NC(=O)c2cc(-c3cccnc3)nc3ccc(Br)cc23)c1,i,nt,i,i,i
O=C(Nc1nc(-c2ccccn2)cs1)C1CC(=O)N(c2ccc3c(c2)OCCO3)C1 (configuration not stated),i,i,i,i,i
CCC1=NN(C(=O)c2ccccc2Br)C(O)(c2ccc(Br)cc2)C1 (configuration not stated),i,nt,i,i,i
O=C1Nc2ccccc2/C1=N\N=C\C1=C(N2CCOCC2)C(=C\c2ccccc2)/CC1,128,i,nt,i,nt
NC(=S)NN=C1CCCCC12CCCC2,75.0,i,i,i,i
CCOC(=O)c1csc(-c2snnc2C)n1,i,nt,i,i,i
CCCn1c(CN2CCN(C(=O)OCC)CC2)nc2cc([N+](=O)[O-])ccc21,i,i,i,i,nt
Cc1noc(C)c1COc1ccc(C(=O)NNC(=O)c2ccccc2O)cc1,95,i,i,i,i
O=C(COc1ccccc1[N+](=O)[O-])NCC1COc2ccccc2O1 (configuration not stated),i,30,i,i,i
Cc1c(Cl)cccc1N1C(=O)CC(N(O)c2ccccc2)C1=O (configuration not stated),i,i,i,218,nt
Cn1cc(CCC(=O)N2CCCC(CCC(=O)NCc3ccccc3F)C2)cn1 (configuration not stated),nt,i,i,nt,i
O=C(CCOc1cccc(Br)c1)Nc1ccc(F)c(S(=O)(=O)N2CCOCC2)c1,i,i,i,i,i
COc1ccc(COc2cc(-c3cccc(OC)c3)nc3ccc(NC(=O)c4ccc(N(C)C)cc4)cc23)cc1,90.3,i,i,i,i
Cc1cc2c(c(CO)c1CCO)C(=O)[C@@H](C)[C@@H]2O,i,i,i,i,i
O=C(OCc1nnc(-c2ccccc2)o1)C1CCN(C(=O)c2ccc(Cl)cc2)CC1,i,i,i,i,i
CC1CCCN(S(=O)(=O)c2cc(C(=O)NCCc3ccc(S(N)(=O)=O)cc3)ccc2Cl)C1 (configuration not stated),i,nt,i,i,i
COc1ccc(CCN=Cc2c(C)[nH]n(-c3ccc([N+](=O)[O-])cc3)c2=O)cc1OC,i,nt,i,i,i
O=[N+]([O-])c1ccccc1C=NNC(=S)NN=Cc1ccccc1[N+](=O)[O-],i,nt,i,i,i
SMILES,SR-BI DiI inh,CAL PDZ FP-1,ATG4B inhibitor,SR-BI uptake up,CAL PDZ FP-2
CCn1c(=O)cc(SCC(=O)NCCCN2CCC(C)CC2)c2ccccc21,i,30.6,i,i,i
O=C(O)c1ccc(Oc2ccc([N+](=O)[O-])cc2)c([N+](=O)[O-])c1,i,nt,i,i,i
Cc1ccc(NC(=S)N2CCN(c3ccccn3)CC2)cc1C,i,nt,i,i,i
O=C(O)C/C=C(/NC(=O)OCc1ccccc1)C(=O)OCc1ccccc1,i,nt,i,i,i
CC(OC(=O)C1CC1C)C(=O)Nc1ccc(Cl)cn1 (configuration not stated),i,i,i,i,i
Cc1cc([N+](=O)[O-])nn1CCCC(=O)Nc1ccc(Cl)cc1Cl,nt,i,i,nt,i
CN(C)Cc1c[nH]c2nc[nH]c(=O)c12,i,i,i,i,i
COc1ccc2oc(C(=O)Nc3ccc(S(=O)(=O)N(C)C4CCN(C)CC4)cc3)c(C)c2c1,i,i,i,nt,i
NS(=O)(=O)c1cccc(NC(=O)CCN2C(=O)C3CCCCC3C2=O)c1 (configuration not stated),i,nt,i,i,i
CCOC(=O)c1csc(Nc2nc3ccc(F)cc3s2)n1,i,39,i,i,i
Cc1ccc(/C=N/NC(=O)CSc2nnc(-c3ccccc3)n2-c2ccc(Cl)cc2)o1,i,69.9,i,i,i
COc1cc(C(=O)N/C(=C/c2ccc(F)cc2)C(=O)NC(C(=O)O)c2ccccc2)cc(OC)c1OC (configuration not stated),i,i,i,i,i
c1ccc2c(NC3=NCCCCS3)cccc2c1,i,33.8,i,i,nt
COC(=O)C/C=N/N=C1/NC(=O)/C(=C/C(=O)O)S1,nt,i,i,nt,i
COc1ccc(C(=O)Nc2ccc(Nc3ccccc3)cc2)cc1OC,79.1,i,i,i,i
C/C(=N\OCC(=O)OCC(=O)NCc1ccccc1)c1ccc2c(c1)OCO2,i,i,i,i,i
O=C(NCc1cccnc1)c1ccc(Cn2c(=S)[nH]c3ccc(Br)cc3c2=O)cc1,i,+,i,i,i
O=S(=O)(c1cccc(-c2n[nH]c(=S)o2)c1)N1CCOCC1,i,98,i,i,i
O=C(CSc1nnc(C2CC2)n1Cc1ccccc1)N1CCN(S(=O)(=O)c2ccccc2)CC1,i,42,i,i,i
Cc1c(C(=O)N2CCCCCC2)nnn1-c1nonc1N,i,49,i,i,i
COc1cccc(/C=N/n2c(N)c(S(=O)(=O)c3cccs3)c3nc4ccccc4nc32)c1,i,i,i,i,i
COc1cc(OC)cc(-c2c(-c3cccs3)c3cc(-c4ccc(OC)c(OC)c4)ccc3n2C)c1,79,i,i,i,i
O=S(=O)(c1cccs1)N1CCN(c2ccccc2F)CC1,nt,nt,i,nt,i
Cc1cc(C(=O)COC(=O)c2ccc(N)c([N+](=O)[O-])c2)c(C)n1-c1ccc2c(c1)OCO2,i,i,i,i,i
Cc1ccsc1CN1CCC(C(=O)NCc2ccccc2Cl)CC1,i,59.3,i,i,i
O=C(COc1ccccc1)Nc1ccccc1N1CCN(c2ccccc2)CC1,i,i,i,i,i
Cc1ccc(NC(=O)c2ccc3snnc3c2)cc1,i,i,i,i,i
COCC(=O)N1CCC(Oc2ccc(C(=O)NCCCn3cccn3)cc2)CC1,i,58,i,i,i
COc1ccc(-c2[nH]n(-c3ccc([N+](=O)[O-])cc3)c(=O)c2C=NCc2ccccc2)cc1,87,i,i,i,i
Cc1cc(CNC(=O)c2cccc3c2C(=O)c2ccc(-c4ccc(F)cc4OCc4ccccc4)cc2S3(=O)=O)c(C(F)(F)F)o1,90,i,i,i,i

# Screens: PubChem, several laboratories
